NAH = SAM mimic in which the sulfonium ion is replaced by a nitrogen atom; C3 = 3-carbon linker to the N-terminal alpha-amine
Experiments:
[1] = target: T1, NTMT1 (Homo sapiens, UniProt Q9BV86); settings: read-out: Ki, app; previously developed NTMT1 bisubstrate inhibitors; cited from earlier work
T1 sequence (Q9BV86 1-223): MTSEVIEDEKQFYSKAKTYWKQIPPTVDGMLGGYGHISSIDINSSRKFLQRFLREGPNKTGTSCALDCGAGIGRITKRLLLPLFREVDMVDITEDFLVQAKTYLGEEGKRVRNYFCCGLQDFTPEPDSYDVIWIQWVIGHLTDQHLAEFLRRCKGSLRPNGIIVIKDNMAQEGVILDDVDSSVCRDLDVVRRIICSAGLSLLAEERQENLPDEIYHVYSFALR

[2] = target: T2, HemK2/KMT9-Trm112 complex (Homo sapiens, UniProt Q9Y5N5); assay: HemK2-Trm112 methylation inhibition assay; format: biochemical; settings: read-out: inhibition of activity
T2 sequence (Q9Y5N5 1-214): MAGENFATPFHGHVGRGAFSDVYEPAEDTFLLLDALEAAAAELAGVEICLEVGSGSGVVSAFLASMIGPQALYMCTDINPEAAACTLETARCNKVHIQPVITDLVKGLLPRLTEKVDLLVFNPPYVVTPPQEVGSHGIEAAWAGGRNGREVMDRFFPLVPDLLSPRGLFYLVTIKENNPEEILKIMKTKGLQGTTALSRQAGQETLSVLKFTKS
T2 sequence (Q9UI30 1-125 partner): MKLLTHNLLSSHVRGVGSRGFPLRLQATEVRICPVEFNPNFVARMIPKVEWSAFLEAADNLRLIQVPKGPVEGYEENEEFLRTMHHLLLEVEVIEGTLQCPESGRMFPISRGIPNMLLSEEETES

[3] = target: protein N-terminal methyltransferase 1 (NTMT1), purified recombinant (human) (UniProt Q9BV86); assay: SAHH-coupled fluorescence enzyme inhibition assay
[4] = target: T1, NTMT1; format: binding; settings: probe immobilized on streptavidin beads
Method in brief: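 Biotinylated probe (100 µM) was loaded overnight onto streptavidin resin in 20 mM Tris, 50 mM KCl, pH 7.5. Purified NTMT1 was bound for 4 h in the same buffer plus 1 mM DTT, then washed until no protein was detected. Elution was stepwise with 500 mM, 1 M, 2 M and 4 M NaCl, moving to the next step once eluate protein approached 0 mg/mL.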

[5] = target: T1, NTMT1; assay: Pull-down from HeLa cell lysates with immobilized probe, anti-NTMT1 Western blot; format: binding; settings: 700 mM NaCl wash
Method in brief: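 Lysate was incubated overnight with probe-loaded streptavidin resin, optionally with competitor (10 mM stock) added first; resin alone served as control. Washes used IP buffer, then 700 mM NaCl. Boiled-bead eluates were run on SDS-PAGE and blotted with anti-NTMT1 (1:1000, 4°C overnight) and HRP secondary, with ECL detection.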

| Molecule | Ki [3] | Ki [1] | further results |
| --- | --- | --- | --- |
| CC[C@H](C)[C@H](NC(=O)[C@H](CCCNC(=N)N)NC(=O)[C@H](CCCCN)NC(=O)[C@@H]1CCCN1C(=O)CNCCCCN(CC[C@H](N)C(=O)O)C[C@H]1O[C@@H](n2cnc3c(N)ncnc32)[C@H](O)[C@@H]1O)C(=O)N[C@@H](C)C(N)=O [NAH-C4-GPKRIA] |  | 0.13 ± 0.04 nM |  |
| Nc1ncnc2c1ncn2[C@@H]1O[C@H](C[C@@H](N)CC[C@H](N)C(=O)O)[C@@H](O)[C@H]1O [sinefungin] |  |  | inhibition at 100 µM [2]: ~50% |
| NAH-C3-GPKK-biotin [Probe 6] |  |  | salt concentration at which NTMT1 was eluted off the probe [4]: 4 M NaCl; enrichment of NTMT1 from HeLa cell lysates [5]: enriched |
| NAH-C3-PPKRIA ({NAH-C3}-PPKRIA-NH2) |  | 39 ± 10 nM |  |

More lines, main results first:

| Ki [3] | Molecule | Ki [1] | further results |
| --- | --- | --- | --- |
| 41 nM | NAH-C3-GPK (compound 3) (peptide) |  |  |
| 44 nM | NAH-C4-GPK (compound 4) (peptide) |  |  |
